Assay results published in ChEMBL document CHEMBL2384910, “Lead optimization of 5-amino-6-(2,2-dimethyl-5-oxo-4-phenylpiperazin-1-yl)-4-hydroxyhexanamides to reduce a cardiac safety issue: discovery of DS-8108b, an orally active renin inhibitor” (Bioorg Med Chem, 2013).
Substitutions are numbered along the chain they refer to.

How the values were obtained:
[1] = molecular target: T1, Renin (Macaca fascicularis, UniProt Q6DLS0); experiment: Inhibition of renin in cynomolgus monkey plasma after 1 hr by RIA
T1 sequence (Q6DLS0 whole entry): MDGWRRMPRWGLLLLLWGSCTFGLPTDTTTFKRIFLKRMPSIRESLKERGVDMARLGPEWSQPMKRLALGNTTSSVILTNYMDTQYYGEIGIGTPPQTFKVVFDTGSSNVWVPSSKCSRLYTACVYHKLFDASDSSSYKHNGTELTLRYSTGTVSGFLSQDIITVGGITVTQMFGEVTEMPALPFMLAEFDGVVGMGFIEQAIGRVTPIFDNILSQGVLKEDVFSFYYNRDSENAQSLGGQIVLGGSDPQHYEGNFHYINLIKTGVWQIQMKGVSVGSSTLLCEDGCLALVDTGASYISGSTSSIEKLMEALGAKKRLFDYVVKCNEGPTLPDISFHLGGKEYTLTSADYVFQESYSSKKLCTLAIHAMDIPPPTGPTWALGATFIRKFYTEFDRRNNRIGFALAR
Outline: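 Pooled mixed-gender EDTA cynomolgus monkey plasma with pH adjusting solution and Inhibitor A, compound in 1% DMSO final, incubated 1 h at 37 °C. Angiotensin I by competitive RIA; uninhibited and 4 °C controls define % inhibition; IC50 from four-parameter fit; ratio is compound IC50 over aliskiren IC50 in same plasma batch; ≥2 replicates.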

[2] = molecular target: T2, Renin (Homo sapiens, UniProt P00797); experiment: Inhibition of human recombinant renin using Arg-Glu(EDANS)-Ile-His-Pro-Phe-His-Leu-Val-Ile-His-Thr-Lys (DABCYL)-Arg as substrate incubated for 10 mins prior to substrate addition measured after 90 mins by fluorescence assay
T2 sequence (P00797 whole entry): T1 sequence (Q6DLS0 whole entry) with A68T, L214I, A235S
Outline: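 Trypsin-activated recombinant human renin in 50 mM Tris-HCl pH 7.9, 100 mM NaCl, preincubated with compound 10 min at room temperature; FRET substrate Arg-Glu(EDANS)…Lys(DABCYL)-Arg added, 90 min at 37 °C.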

[3] = test system: Cynomolgus monkey; experiment: Inhibition of renin in po dosed furosemide pretreated cynomolgus monkey assessed as reduction in mean arterial blood pressure; assay type: functional, organism-based; settings: Macaca fascicularis
Outline: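 Conscious freely moving telemetered cynomolgus monkeys (n = 6), furosemide 5 mg/kg/day im for 3 days before dosing; fasted from morning, fed ≥8 h post-dose. Oral 1, 3, 10 mg/kg or 1% methylcellulose, crossover design; arterial pressure recorded from −3 to 24 h; hourly mean MAP; mean ± SEM.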

[4] = Plasma concentration cynomolgus monkey at 1000 mg/kg, po after 4 hrs; assay type: ADME, organism-based, Macaca fascicularis; set-up: dose 1000 mg/kg, route oral
[5] = Plasma concentration in beagle dog at 0.5 mg/kg/min, iv after 30 mins; assay type: ADME, organism-based, Canis lupus familiaris; set-up: route intravenous
Outline: (§1)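 Anesthetized dogs; after ECG parameters stabilized, compound infused iv continuously at 0.5 mg/kg/min for 1 h. ECG changes at 30 min as % change from baseline; 2 mL blood drawn from left femoral artery for plasma drug concentration.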

[6] = test system: Canis familiaris; experiment: Cardiotoxicity in anesthetized beagle dog assessed as change in QTc interval at 0.5 mg/kg/min, iv after 30 mins relative to baseline; assay type: toxicity, organism-based, Canis lupus familiaris; set-up: route intravenous; settings: in vivo, 0.5 h; outline: as §1
[7] = test system: Oryctolagus cuniculus; experiment: Cardiotoxicity in anesthetized New Zealand White rabbit assessed as change in QTc interval at 1 mg/kg/min, iv after 10 mins relative to baseline; assay type: toxicity, organism-based; set-up: route intravenous; settings: in vivo
Outline: (§2)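 Female NZW rabbits anesthetized with ketamine 35 mg/kg ip plus xylazine 5 mg/kg ip, tracheotomized, ventilated with room air. ECG and systemic pressure monitored; HR, PR, QRS, QT, QTc quantified. After stabilization, continuous iv infusion 1 mg/kg/min for 1 h; values at 10 min as % change from baseline.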

[8] = test system: Oryctolagus cuniculus; experiment: Cardiotoxicity in anesthetized New Zealand White rabbit assessed as change in […] at 1 mg/kg/min, iv after 10 mins relative to baseline; assay type: toxicity, organism-based; set-up: route intravenous; settings: in vivo; outline: as §2
[9] = test system: Oryctolagus cuniculus; experiment: Cardiotoxicity in anesthetized New Zealand White rabbit assessed as change in heart rate at 1 mg/kg/min, iv after 10 mins relative to baseline; assay type: toxicity, organism-based; set-up: route intravenous; settings: in vivo; outline: as §2
[10] = test system: Heart; experiment: Cardiotoxicity in New Zealand White rabbit heart assessed as change in QRS width at 100 uM after 20 mins relative to baseline; assay type: toxicity, tissue-based, Oryctolagus cuniculus
Outline: (§3)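 Isolated Langendorff-perfused hearts from female NZW rabbits anesthetized with thiopental 30 mg/kg iv; heart excised into chilled Krebs-Henseleit solution. After parameters stabilized, compound perfused at 10, 30 and 100 µM for 20 min; ECG changes expressed as % change from baseline.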

[11] = test system: Heart; experiment: Cardiotoxicity in New Zealand White rabbit heart assessed as change in heart rate at 100 uM after 20 mins relative to baseline; assay type: toxicity, tissue-based, Oryctolagus cuniculus; outline: as §3
[12] = molecular target: Sodium channel protein type 5 subunit alpha (Homo sapiens, UniProt Q14524); experiment: Inhibition of human voltage-gated Na channel 1.5 expressed in HEK293 cells at 100 uM after 2 mins by patch clamp technique; assay type: cell-based; settings: hek293, 2 min
Sodium channel protein type 5 subunit alpha, sequence (Q14524 whole entry): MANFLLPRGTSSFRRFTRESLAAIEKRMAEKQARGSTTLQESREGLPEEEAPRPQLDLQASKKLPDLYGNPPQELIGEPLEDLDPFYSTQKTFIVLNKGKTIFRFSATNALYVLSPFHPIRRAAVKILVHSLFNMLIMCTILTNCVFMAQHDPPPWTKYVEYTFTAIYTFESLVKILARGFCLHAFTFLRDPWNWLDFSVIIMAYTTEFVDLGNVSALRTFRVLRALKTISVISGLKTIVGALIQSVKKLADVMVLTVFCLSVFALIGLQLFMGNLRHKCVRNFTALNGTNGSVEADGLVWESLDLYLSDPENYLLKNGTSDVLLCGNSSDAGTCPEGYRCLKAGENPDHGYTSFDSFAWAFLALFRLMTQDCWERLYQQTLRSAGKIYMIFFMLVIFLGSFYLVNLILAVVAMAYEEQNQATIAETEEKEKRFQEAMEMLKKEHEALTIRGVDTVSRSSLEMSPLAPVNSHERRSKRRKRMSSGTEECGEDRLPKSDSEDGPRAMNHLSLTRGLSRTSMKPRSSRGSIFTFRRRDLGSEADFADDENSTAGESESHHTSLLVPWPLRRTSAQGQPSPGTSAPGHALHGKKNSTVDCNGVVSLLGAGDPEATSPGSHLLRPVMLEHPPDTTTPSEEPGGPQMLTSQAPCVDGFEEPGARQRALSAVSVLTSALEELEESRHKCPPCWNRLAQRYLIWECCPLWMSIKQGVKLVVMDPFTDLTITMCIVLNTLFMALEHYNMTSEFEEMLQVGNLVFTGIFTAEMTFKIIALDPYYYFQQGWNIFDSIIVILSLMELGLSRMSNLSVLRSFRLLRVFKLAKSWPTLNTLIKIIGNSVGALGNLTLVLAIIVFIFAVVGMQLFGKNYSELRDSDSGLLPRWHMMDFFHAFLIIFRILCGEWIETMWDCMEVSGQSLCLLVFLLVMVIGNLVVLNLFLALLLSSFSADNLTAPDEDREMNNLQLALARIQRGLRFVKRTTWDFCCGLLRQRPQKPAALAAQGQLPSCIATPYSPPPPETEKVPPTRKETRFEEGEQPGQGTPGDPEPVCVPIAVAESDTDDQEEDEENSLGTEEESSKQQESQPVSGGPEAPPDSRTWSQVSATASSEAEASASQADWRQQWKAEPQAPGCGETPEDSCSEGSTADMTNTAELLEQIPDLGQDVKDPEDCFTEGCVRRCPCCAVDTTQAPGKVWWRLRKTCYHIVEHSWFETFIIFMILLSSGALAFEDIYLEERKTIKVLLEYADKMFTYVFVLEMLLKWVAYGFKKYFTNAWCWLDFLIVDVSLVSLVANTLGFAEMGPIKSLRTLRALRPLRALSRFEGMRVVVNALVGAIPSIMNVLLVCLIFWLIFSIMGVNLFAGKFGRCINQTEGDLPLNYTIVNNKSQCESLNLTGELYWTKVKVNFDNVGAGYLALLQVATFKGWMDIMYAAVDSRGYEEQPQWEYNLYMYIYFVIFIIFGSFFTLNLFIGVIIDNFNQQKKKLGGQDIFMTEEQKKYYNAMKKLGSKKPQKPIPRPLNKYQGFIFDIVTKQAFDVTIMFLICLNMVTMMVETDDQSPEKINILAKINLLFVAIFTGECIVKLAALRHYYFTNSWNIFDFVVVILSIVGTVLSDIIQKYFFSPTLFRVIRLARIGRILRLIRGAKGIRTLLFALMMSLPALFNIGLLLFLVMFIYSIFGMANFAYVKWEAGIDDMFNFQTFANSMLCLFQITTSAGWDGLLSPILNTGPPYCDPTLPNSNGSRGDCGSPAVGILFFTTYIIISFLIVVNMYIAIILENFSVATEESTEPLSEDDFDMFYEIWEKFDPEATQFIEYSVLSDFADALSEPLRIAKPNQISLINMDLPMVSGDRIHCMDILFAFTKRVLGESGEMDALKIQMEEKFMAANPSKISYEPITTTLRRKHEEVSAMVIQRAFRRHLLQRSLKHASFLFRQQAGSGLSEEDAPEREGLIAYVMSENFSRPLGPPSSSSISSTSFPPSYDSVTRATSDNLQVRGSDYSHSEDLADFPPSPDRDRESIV
Outline: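 HEK293 cells stably expressing hNav1.5; automated patch clamp. 20 ms pulses to −10 mV from −120 mV holding at 1 Hz continuously; peak sodium current measured; compound incubated 2 min.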

[13] = test system: Rattus norvegicus; experiment: Cardiotoxicity in Sprague-Dawley rat electrophysiology model assessed as QRS complex abnormalities at 10 mg/kg, iv by ECG analysis; assay type: toxicity, organism-based; set-up: dose 10 mg/kg, route intravenous; settings: in vivo
Outline: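 Male Sprague-Dawley rats anesthetized with inactin 100 mg/kg ip; surface lead II ECG recorded continuously. Compounds given as iv bolus via right jugular vein catheter after stabilization; QRS complex abnormality scored as no, moderate or severe change; n = 2 at 10 mg/kg.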

[14] = molecular target: T3, Renin (Macaca fascicularis) (UniProt Q6DLS0); experiment: Ratio of compound IC50 to aliskiren IC50 for renin in cynomolgus monkey plasma
T3 sequence (whole entry): T1 sequence (Q6DLS0 whole entry)

[15] = test system: Cynomolgus monkey; experiment: Cardiotoxicity in conscious cynomolgus monkey assessed as change in QRS width at 1000 mg/kg, po after 4 hrs relative to baseline; settings: in vivo
[16] = test system: Cynomolgus monkey; experiment: Cardiotoxicity in conscious cynomolgus monkey assessed as change in heart rate at 1000 mg/kg, po after 4 hrs relative to baseline; settings: in vivo
[17] = test system: Cynomolgus monkey; experiment: Cardiotoxicity in conscious cynomolgus monkey assessed as change in QTc interval at 1000 mg/kg, po after 4 hrs relative to baseline; settings: in vivo

CC[C@H](C[C@H](O)[C@@H](N)CN1CC(=O)N(c2ccccc2Cl)CC1(C)C)C(=O)N[C@H]1C2CC3CC1C[C@](O)(C3)C2.O=C(O)/C=C/C(=O)O
IC50 [1]: 6.3 nM | IC50 [2]: 0.9 nM | inhibition [3]: Dose-dependent effect | concentration at 4 h [4]: 5400 ng/mL | concentration at 0.5 h [5]: 38100 ng/mL | Activity [6]: -1.4% | Activity [7]: 2.7% | Activity [8]: -1.3% | Activity [9]: 3.9% | Activity [10]: 1.7% | Activity [11]: -5.8% | inhibition (INH) [12]: Not Active | Activity [13]: Non-toxic | Ratio IC50 [14]: 0.8 | Activity [15]: -7.6% | Activity [16]: -4.2% | Activity [17]: -0.4%
